Results from ChEMBL document CHEMBL2417362, “Truncation of the peptide sequence in bifunctional ligands with mu and delta opioid receptor agonist and neurokinin 1 receptor antagonist activities” (Bioorg Med Chem Lett, 2013).
Active and inactive are the calls of the source. The calls are words filed in the database; no cut-off is given here. Non-standard residues stand in square brackets, D forms with d. Residues, ends and D or L forms follow the SMILES beside them. *: point of attachment. OBzl(3,5-(CF3)2) = FC(F)(F)c1cc(CO*)cc(C(F)(F)F)c1

Key:
[1] = target: Substance-P receptor (Cavia porcellus) (UniProt P30547); experiment: Antagonist activity at NK1 receptor in guinea pig ileum assessed as inhibition of substance P-induced muscle contraction; format: tissue-based
Substance-P receptor = Substance-P receptor (Homo sapiens, UniProt P25103); experiment: Displacement of [3H]substance P from human NK1 receptor expressed in CHO cells; format: cell-based
[2] = target: Mu-type opioid receptor (Cavia porcellus) (UniProt P97266); experiment: Agonist activity at mu opioid receptor in guinea pig ileum assessed as inhibition of electrically-stimulated muscle contraction at 1 uM; format: tissue-based
Rattus norvegicus [3] = experiment: Antiallodynic activity in po dosed spinal nerve ligated Sprague-Dawley rat assessed as attenuation of SNL-induced tactile allodynia; format: functional, organism-based
Procedure, shortened: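 Spinal nerve ligated rats dosed orally; tactile (von Frey) and thermal hypersensitivity compared with vehicle.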

Rattus norvegicus [4] = experiment: Antiallodynic activity in intrathecally dosed spinal nerve ligated Sprague-Dawley rat assessed as attenuation of SNL-induced tactile allodynia; format: functional, organism-based
Procedure, shortened: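 Spinal nerve ligated rats given intrathecal doses, expressed as µg/5 µL, with 10% DMSO/water as vehicle; tactile allodynia measured by von Frey and compared with vehicle over time.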

Rattus norvegicus [5] = experiment: Antinociceptive activity in Sprague-Dawley rat assessed as […] at 10 ug/5 uL administered intrathecally; format: functional, organism-based
Procedure, shortened: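 Non-injured rats given intrathecal 10 µg/5 µL in 10% DMSO/90% distilled water; hind paw withdrawal latency to radiant heat (Hargreaves) read 15 min after injection and compared with vehicle.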

Chain of Substance-P receptor (Cavia porcellus) (P30547 whole entry): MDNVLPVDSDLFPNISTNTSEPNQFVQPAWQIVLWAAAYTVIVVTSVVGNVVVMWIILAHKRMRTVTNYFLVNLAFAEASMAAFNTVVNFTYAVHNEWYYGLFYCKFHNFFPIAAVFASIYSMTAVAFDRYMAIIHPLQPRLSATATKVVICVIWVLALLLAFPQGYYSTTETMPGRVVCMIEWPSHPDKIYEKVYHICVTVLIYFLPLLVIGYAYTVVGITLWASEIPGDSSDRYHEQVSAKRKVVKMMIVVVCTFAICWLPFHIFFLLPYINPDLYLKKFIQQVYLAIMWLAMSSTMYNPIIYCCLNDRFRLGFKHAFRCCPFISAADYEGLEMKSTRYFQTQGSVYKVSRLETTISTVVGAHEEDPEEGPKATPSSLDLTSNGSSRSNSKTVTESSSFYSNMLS
Chain of Substance-P receptor (P25103 whole entry): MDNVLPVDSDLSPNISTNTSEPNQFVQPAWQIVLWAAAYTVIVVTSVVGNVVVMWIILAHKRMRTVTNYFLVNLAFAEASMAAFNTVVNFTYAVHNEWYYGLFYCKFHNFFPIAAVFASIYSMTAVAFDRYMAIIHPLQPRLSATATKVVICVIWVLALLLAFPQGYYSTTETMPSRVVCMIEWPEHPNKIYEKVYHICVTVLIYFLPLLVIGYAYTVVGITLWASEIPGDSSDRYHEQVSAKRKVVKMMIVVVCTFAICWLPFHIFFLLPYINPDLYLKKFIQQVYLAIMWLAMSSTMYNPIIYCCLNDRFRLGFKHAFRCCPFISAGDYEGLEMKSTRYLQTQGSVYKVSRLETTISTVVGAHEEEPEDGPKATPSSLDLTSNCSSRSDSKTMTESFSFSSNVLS
Chain of Mu-type opioid receptor (Cavia porcellus) (P97266 whole entry): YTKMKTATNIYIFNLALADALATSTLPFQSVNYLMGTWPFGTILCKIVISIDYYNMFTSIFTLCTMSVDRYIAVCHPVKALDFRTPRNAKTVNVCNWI

SMILES	Ke [1] [nM]	further results
CSCC[C@H](NC(=O)[C@H](Cc1ccccc1)NC(=O)CNC(=O)[C@@H](C)NC(=O)[C@@H](N)Cc1ccc(O)cc1)C(=O)NC(C)(C)C(=O)N[C@@H](CC(C)C)C(=O)N[C@@H](Cc1c[nH]c2ccccc12)C(=O)OCc1cc(C(F)(F)F)cc(C(F)(F)F)c1	12	Ki (Substance-P receptor): 0.12 nM
CSCC[C@H](NC(=O)[C@H](Cc1ccccc1)NC(=O)CNC(=O)[C@@H](C)NC(=O)[C@@H](N)Cc1ccc(O)cc1)C(=O)N1CCC[C@@H]1C(=O)N[C@@H](CC(C)C)C(=O)N[C@@H](Cc1c[nH]c2ccccc12)C(=O)OCc1cc(C(F)(F)F)cc(C(F)(F)F)c1	29	inhibition [2]: 25%
CSCC[C@H](NC(=O)[C@H](Cc1ccccc1)NC(=O)CNC(=O)[C@@H](C)NC(=O)[C@@H](N)Cc1ccc(O)cc1)C(=O)NC1(C(=O)N[C@@H](CC(C)C)C(=O)N[C@@H](Cc2c[nH]c3ccccc23)C(=O)OCc2cc(C(F)(F)F)cc(C(F)(F)F)c2)CCCC1	2	
C[C@@H](NC(=O)[C@@H](N)Cc1ccc(O)cc1)C(=O)NCC(=O)N[C@@H](Cc1ccccc1)C(=O)NCC(=O)N[C@@H](Cc1c[nH]c2ccccc12)C(=O)OCc1cc(C(F)(F)F)cc(C(F)(F)F)c1 (H-Y[dA]GFGW-{OBzl(3,5-(CF3)2)})	59	Activity (Rattus norvegicus [3]): inactive; Activity (Rattus norvegicus [4]): Dose-dependent effect; Activity (Rattus norvegicus [5]): Active
CC(C)C[C@H](NC(=O)[C@H](Cc1ccccc1)NC(=O)CNC(=O)[C@@H](C)NC(=O)[C@@H](N)Cc1ccc(O)cc1)C(=O)N[C@@H](Cc1c[nH]c2ccccc12)C(=O)OCc1cc(C(F)(F)F)cc(C(F)(F)F)c1 (H-Y[dA]GFLW-{OBzl(3,5-(CF3)2)})	2	
CSCC[C@H](NC(=O)[C@H](Cc1ccccc1)NC(=O)CNC(=O)[C@@H](C)NC(=O)[C@@H](N)Cc1ccc(O)cc1)C(=O)N[C@@H](C)C(=O)N[C@@H](CC(C)C)C(=O)N[C@@H](Cc1c[nH]c2ccccc12)C(=O)OCc1cc(C(F)(F)F)cc(C(F)(F)F)c1 (H-Y[dA]GFMALW-{OBzl(3,5-(CF3)2)})	380	
C[C@@H](NC(=O)[C@@H](N)Cc1ccc(O)cc1)C(=O)NCC(=O)N[C@@H](Cc1ccccc1)C(=O)N1CCCC1C(=O)N[C@@H](Cc1c[nH]c2ccccc12)C(=O)OCc1cc(C(F)(F)F)cc(C(F)(F)F)c1 (single isomer, unassigned)	1.8	
